Peptide text beside a SMILES is read from it.
Tests used:
[1] = system: gliadin-reactive intestinal T cell lines (iTCLs) from HLA-DQ2+ celiac patients; test: IFN-γ production; format: cell-based, human; settings: for Number of patients whose iTCL recognized the peptide (positive IFN-γ response) / Percentage of patients recognizing the peptide: 14 adult HLA-DQ2+ CD patients, positive = IFN-γ at least twice medium alone; for Hierarchical clustering by intensity of IFN-γ responses (OD peptide / OD medium): 14 patients, Cluster 3.0, Pearson correlation; for IFN-γ response (in words): peptide 30 μg/ml; for Potency in eliciting T cell responses relative to 33-mer: polyclonal iTCLs or peptide-specific TCCs
Procedure, shortened: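 iTCLs grown from collagenase-digested jejunal explants in X-Vivo15 with 5% AB serum, stimulated with irradiated PBMC, TG2-deamidated PT-gliadin (50 μg/ml) and IL-15 (10 ng/ml). T cells (3 × 10^4) were incubated with autologous EBV-B cells (6 × 10^4) and TG2-treated peptides (30 μg/ml; 37°C, 4 h, pH 6.8). IFN-γ was measured by ELISA at 48 h. Positive response: ≥2× medium. OD ratios were row/column-normalised, then clustered. Duplicates, ≥3 experiments.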

[2] = system: DQ2-α-I/III-specific T cell clones from patient CD230204; test: IFN-γ and proliferative responses of 17-mer-specific intestinal T cell clones; format: cell-based, human; settings: TCCs from patient CD230204; peptide 30 μg/ml (8–19 μM)
Procedure, shortened: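 T cell clones were derived from the patient's intestinal T cell line by limiting dilution with irradiated allogeneic PBMC, B-LCL and PHA. Peptides were deamidated with TG2 (1:1, 4 h, 37°C, Tris-HCl pH 6.8, CaCl2, NaCl, DTT). Each clone (1 × 10^4) was cultured with autologous B-LCL. IFN-γ ELISA on 48 h supernatants; proliferation by [3H]thymidine added for a further 16 h. Duplicates.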

[3] = target: purified HLA-DQ2 molecules (Homo sapiens, UniProt P01909+P01920); test: HLA-DQ2 binding assay; settings: read-out: IC50 of binding to purified HLA-DQ2; TG2-deamidated peptides; inhibition of 0.1–1 nM 125I-radiolabeled probe peptide binding to purified HLA-DQ2 (5–500 nM), 48 h in PBS; three or more independent assays
[4] = system: DQ2-α-I/III- or DQ2-α-II-specific intestinal T cells; test: Dose-response assays with peptide-pulsed irradiated APCs on iTCLs and TCCs; format: cell-based, human
Procedure, shortened: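 Autologous B-LCL APCs, irradiated, pulsed overnight at 37°C with 10-fold increasing doses of peptide. Peptide deamidated beforehand with TG2 (1:1 enzyme/substrate, 4 h, 37°C, Tris-HCl pH 6.8 with CaCl2, NaCl, DTT). APCs washed before adding T cells (3 × 10^4 iTCL or 1 × 10^4 TCC). IFN-γ ELISA on 48 h supernatants. Mean of duplicates; three separate experiments.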

[5] = system: iTCLs from patient CD041051; test: HLA restriction with anti-HLA-DR and anti-HLA-DQ blocking mAbs; format: cell-based, human; settings: peptide 15 μM; anti-HLA-DR and anti-HLA-DQ mAbs 10 μg/ml
Procedure, shortened: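 Intestinal T cell lines came from collagenase-digested mucosal explants, expanded with irradiated PBMC, TG2-deamidated peptic-tryptic gliadin (50 μg/ml) and IL-15. For the assay, B-LCL APCs were preincubated 10 min with anti-HLA-DR (clone L243) or anti-HLA-DQ (clone SPV-L3) before peptide. T cells were then added. IFN-γ was measured by ELISA in 48 h supernatants. Duplicate wells, at least three independent experiments.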

Sequence of purified HLA-DQ2 molecules (P01920 33-261, other chains not shown): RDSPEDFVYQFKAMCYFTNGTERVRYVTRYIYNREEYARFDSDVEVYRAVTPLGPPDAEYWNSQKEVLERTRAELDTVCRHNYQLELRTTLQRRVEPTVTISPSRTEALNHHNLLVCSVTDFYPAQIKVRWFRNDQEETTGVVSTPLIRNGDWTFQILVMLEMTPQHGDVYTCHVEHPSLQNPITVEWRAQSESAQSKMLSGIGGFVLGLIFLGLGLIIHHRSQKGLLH

| Compound | Number of patients whose iTCL recognized the peptide (positive IFN-γ response) [1] | Hierarchical clustering by intensity of IFN-γ responses (OD peptide / OD medium) [1] | IFN-γ response (in words) ([1]; iTCL of patient CD090401) | further results |
| --- | --- | --- | --- | --- |
| QQPPFSQQQQSPFSQ [Glt-156] | no intestinal T cell response | – | – | – |
| PFPQQPQQPYPQQPQ [DQ2-γ-III] | – | low intensity of IFN-γ responses | recognized | IFN-γ response (in words) ([1]; iTCL of patient CD061204): recognizing |
| PQQPQQSFPQQQQPA [DQ2-γ-I] | 5 patients | low intensity of IFN-γ responses | – | IFN-γ response (in words) ([1]; iTCL of patient CD230204): weakly |
| QLQPFPQPQLPYPQPQP [17-mer] | – | strongest and more consistent responses | very high levels of IFN-γ | Potency in eliciting T cell responses relative to 33-mer [1]: as potent as 33-mer; IFN-γ production and proliferation of 17-mer-specific T cell clones [2]: produced high levels of IFN-γ and proliferated |
| SHIPGLERPSQQQPLPPQQTL [Glt(19–39)] | no intestinal T cell response | – | – | – |
| PQLPQFLQPQPYPQPQLPYPQPQPF [25-mer] | – | strongest and more consistent responses | – | Potency in eliciting T cell responses relative to 33-mer [1]: as potent as 33-mer |
| PFRPQQPYPQPQPQY [Glia-20] | no responses | – | – | – |
| CC(C)C[C@H](NC(=O)[C@H](CCC(=O)O)NC(=O)[C@@H]1CCCN1C(=O)[C@H](CCC(N)=O)NC(=O)[C@@H]1CCCN1C(=O)[C@H](Cc1ccc(O)cc1)NC(=O)[C@@H]1CCCN1C(=O)[C@H](CCC(N)=O)NC(=O)[C@@H]1CCCN1C(=O)[C@@H](N)CCC(N)=O)C(=O)N1CCC[C@H]1C(=O)N[C@@H](Cc1ccc(O)cc1)C(=O)N1CCC[C@H]1C(=O)N[C@@H](CCC(N)=O)C(=O)N1CCC[C@H]1C(=O)N[C@@H](CCC(N)=O)C(=O)N1CCC[C@H]1C(=O)N[C@@H](Cc1ccccc1)C(=O)O [18-mer] (H-QPQPYPQPELPYPQPQPF-OH) | – | strongest and more consistent responses | very high levels of IFN-γ | – |
| PQPQPFPPQLPYPQPQS [AG12] | – | low intensity of IFN-γ responses | recognized | – |
| CC(C)C[C@H](NC(=O)[C@H](CCC(N)=O)NC(=O)[C@@H](N)CC(C)C)C(=O)N[C@@H](CCC(N)=O)C(=O)N1CCC[C@H]1C(=O)N[C@@H](Cc1ccccc1)C(=O)N1CCC[C@H]1C(=O)N[C@@H](CCC(N)=O)C(=O)N1CCC[C@H]1C(=O)N[C@@H](CCC(N)=O)C(=O)N[C@@H](CC(C)C)C(=O)N1CCC[C@H]1C(=O)N[C@@H](Cc1ccc(O)cc1)C(=O)N1CCC[C@H]1C(=O)N[C@@H](CCC(N)=O)C(=O)N1CCC[C@H]1C(=O)N[C@@H](CCC(N)=O)C(=O)N[C@@H](CC(C)C)C(=O)N1CCC[C@H]1C(=O)N[C@@H](Cc1ccc(O)cc1)C(=O)N1CCC[C@H]1C(=O)N[C@@H](CCC(N)=O)C(=O)N1CCC[C@H]1C(=O)N[C@@H](CCC(N)=O)C(=O)N[C@@H](CC(C)C)C(=O)N1CCC[C@H]1C(=O)N[C@@H](Cc1ccc(O)cc1)C(=O)N1CCC[C@H]1C(=O)N[C@@H](CCC(N)=O)C(=O)N1CCC[C@H]1C(=O)N[C@@H](CCC(N)=O)C(=O)N1CCC[C@H]1C(=O)N[C@@H](Cc1ccccc1)C(=O)O [33-mer] (H-LQLQPFPQPQLPYPQPQLPYPQPQLPYPQPQPF-OH; N-terminus and C-terminus assumed) | 7 patients | strongest and more consistent responses | intermediate IFN-γ levels | Percentage of patients recognizing the peptide [1]: 50%; IFN-γ response (in words) ([1]; iTCL of patient CD041051): high response; IFN-γ production and proliferation of 17-mer-specific T cell clones [2]: vigorously reacted; IC50 [3]: 44 nM |
| QPQQPFPQPQQPFPWQP [DQ2-ω-1] | five | strongest and more consistent responses | intermediate IFN-γ levels | Percentage of patients recognizing the peptide [1]: 35%; IFN-γ response (in words) ([1]; iTCL of patient CD041051): very high; IFN-γ response (in words) ([1]; iTCL of patient CD130406): responded; IFN-γ production at 10-fold increased concentrations of peptide ([4]; iTCLs from patient CD041051): retained stimulatory activity even at low concentrations; IFN-γ production and proliferation of 17-mer-specific T cell clones [2]: no cross-reactivity occurred; HLA restriction of recognition [5]: restricted by HLA-DQ2 |
| LQPQQPFPQQPQQPYPQQPQ [DQ2-γ-V] | – | low intensity of IFN-γ responses | – | IFN-γ response (in words) ([1]; iTCL of patient CD230204): weakly |
| QLQPFPQPTLPYPQPQS [T65] | four | strongest and more consistent responses | recognized | – |
| GQGIIQPQQPAQLIR [DQ2-γ-II] | – | low intensity of IFN-γ responses | – | IFN-γ response (in words) ([1]; iTCL of patient CD061204): recognizing |
| CC(C)C[C@H](NC(=O)[C@H](CCC(N)=O)NC(=O)[C@@H](N)CC(C)C)C(=O)N[C@@H](CCC(N)=O)C(=O)N1CCC[C@H]1C(=O)N[C@@H](Cc1ccccc1)C(=O)N1CCC[C@H]1C(=O)N[C@@H](CCC(N)=O)C(=O)N1CCC[C@H]1C(=O)N[C@@H](CCC(=O)O)C(=O)N[C@@H](CC(C)C)C(=O)N1CCC[C@H]1C(=O)N[C@@H](Cc1ccc(O)cc1)C(=O)O [13-mer] (H-LQLQPFPQPELPY-OH) | five | strongest and more consistent responses | very high levels of IFN-γ | IFN-γ response (in words) ([1]; iTCL of patient CD041051): weak IFN-γ production; Potency in activating DQ2-α-II-specific iTCLs (dose-response) ([4]; iTCLs from CD041051, APCs pulsed overnight with 10-fold increasing doses of TG2-deamidated peptide): weak stimulatory capacity and only at very high concentration (10 μM) |
| QIPQQQQIPQQPQQF [Glu-5] | – | – | weak IFN-γ response | – |
| PQPQPFLPQLPYPQPQS [AG11] | – | strongest and more consistent responses | – | – |

From PMC3306175 (Journal of Immunology (Baltimore, Md. : 1950), 2009)
